The source made the active and inactive calls. The rule behind the calls is not given here.
Key:
BV-2 [1] = assay: Inhibition of NO production in LPS-activated mouse BV2 cells at 10 uM after 24 hrs by Griess method relative to control; format: functional; details: for inhibition at 10 µM: BV-2, 24 h
How it was run: (§1)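 Murine BV-2 microglia stimulated with LPS 100 ng/mL with or without sample for 24 h; nitrite in culture medium measured by Griess reaction. Percent inhibition relative to LPS control at 10 μM, n = 3; IC50 also derived.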

BV-2 [2] = assay: Inhibition of NO production in LPS-activated mouse BV2 cells after 24 hrs by Griess method; format: functional, cell-based; details: BV-2, 24 h; how it was run: as §1
BV-2 [3] = assay: Inhibition of iNOS expression in LPS-activated mouse BV2 cells at 1-10 uM after 6 hrs by Western blot; format: functional, cell-based
How it was run: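 BV-2 cells treated 6 h with compound (1–10 μM) during LPS (100 ng/mL) activation; protein assessed by blotting with anti-tubulin as loading control; representative of three independent experiments.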

[4] = Cytotoxicity against mouse BV2 cells assessed as cell viability at 10 uM by MTT assay; format: cell-based; details: bv-2, 10 µM
How it was run: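 BV-2 microglia viability determined by MTT assay alongside the LPS (100 ng/mL) nitrite experiment.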

SMILES	IC50 (BV-2 [2])	inhibition at 10 µM (BV-2 [1])	Activity (BV-2 [3])	Activity (BV-2 [1])	Activity [4]
CCn1cc(-c2ccc(O)cc2)c(=O)c2ccccc21	18.5 µM	27%	–	–	–
O=c1c(-c2ccc(O)cc2)c[nH]c2ccccc12	15.6 µM	29.5%	–	–	–
COc1ccc(-c2cn(C)c3ccccc3c2=O)cc1	18.8 µM	31.9%	–	–	–
CCn1cc(-c2ccc(OC)cc2)c(=O)c2c(OC)cc(OC)cc21	17.6 µM	27.3%	–	–	–
CCn1cc(-c2ccc(OC)cc2)c(=O)c2ccccc21	25.8 µM	14.9%	–	–	–
COc1ccc(-c2c[nH]c3ccccc3c2=O)cc1	–	–	–	inactive	Toxic
COc1ccc(-c2c[nH]c3cc(OC)ccc3c2=O)cc1	–	–	–	inactive	Toxic
COc1ccc(-c2c[nH]c3cc(OC)cc(OC)c3c2=O)cc1	20.5 µM	23.2%	–	–	–

Continued by falling IC50 (BV-2 [2]), values first:

IC50 (BV-2 [2])	SMILES	inhibition at 10 µM (BV-2 [1])	Activity (BV-2 [3])	Activity (BV-2 [1])	Activity [4]
13.3 µM	Cn1cc(-c2ccc(O)cc2)c(=O)c2c(O)cc(O)cc21	39.3%	–	–	–
10.9 µM	O=c1c(-c2ccc(O)cc2)c[nH]c2cc(O)cc(O)c12	45%	–	–	–
9.91 µM	Cn1cc(-c2ccc(O)cc2)c(=O)c2ccccc21	47.4%	–	–	–
7.83 µM	CCn1cc(-c2ccc(O)cc2)c(=O)c2c(O)cc(O)cc21 [AZAISOFLAVONE]	58.1%	Dose-dependent effect	–	–
